In ChEMBL document CHEMBL1137246, “Horseradish peroxidase inhibition and antioxidant activity of ebselen and related organoselenium compounds” (Bioorg Med Chem Lett, 2006):
Activity calls are given as the source filed them. The rule behind the calls is not given here.

Columns and labels:
[1] = Inhibition of horseradish peroxidase by spectrophotometric method; set-up: species or system Armoracia rusticana
Method in brief: (§1)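 HRP (70 nM) with ABTS2- as substrate, with or without selenium compound at 0.06–0.1 mM. Reaction started by adding H2O2. Initial rates taken from the absorbance change at 645 nm (ABTS radical cation). Activity without compound set to 100%.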

[2] = Effect on gamma irradiation-induced TBARS formation in liposomes at 50 uM; format: functional
Method in brief: (§2)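 Liposomal suspensions, N2O/O2-purged, pH 7.4 phosphate buffer, exposed to a constant 280 Gy γ-dose (Fricke dosimetry). Peroxidation followed as TBARS with compound at 0.025–0.150 mM. IC50 is the concentration giving 50% inhibition of lipid peroxidation.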

[3] = Inhibition of gamma radiation-induced lipid peroxidation in liposomes; format: functional; method in brief: as §2
[4] = Glutathione peroxidase activity assessed by GSH-GSSG coupled assay; format: functional
Method in brief: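 GPx-like activity measured by GSH–GSSG coupled assay: glutathione reductase 0.3 U/ml, NADPH 0.25 mM, GSH 0.5–6 mM, compound 0.025 mM (in methanol, 2% in buffer), H2O2 1 mM substrate. NADPH loss at 340 nm fitted to an exponential; initial rates from ε 6220 M-1 cm-1, corrected for uncatalysed H2O2–GSH reaction. Km and Vmax from Lineweaver–Burk plots.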

[5] = Antioxidant activity assessed by singlet oxygen quenching ability; format: functional
[6] = test system: Armoracia rusticana; assay: Inhibition of horseradish peroxidase at 100 uM; method in brief: as §1
[7] = Antioxidant activity assessed by singlet oxygen quenching ability at 1mM; format: functional
[8] = Inhibition of gamma radiation-induced lipid peroxidation in liposomes at 200 uM; format: functional

| Compound | IC50 [1] | Activity ([2]; Liposome) | IC50 [3] | Km [4] | Activity [5] | inhibition [6] | Activity [7] | inhibition [8] | Activity [2] |
| --- | --- | --- | --- | --- | --- | --- | --- | --- | --- |
| O=C(Nc1ccccc1)c1ccccc1[Se]Cc1ccccc1 | > 100 µM | Active | 75 µM | 2.2 mM | Active | 33.1% | – | – | – |
| O=C(Nc1ccccc1)c1ccccc1[Te][Te]c1ccccc1C(=O)Nc1ccccc1 [EBSELEN DITELLURIDE] | 17.3 µM | Active | 175 µM | 2.3 mM | Active | – | – | – | – |
| O=C(Nc1ccccc1)c1ccccc1[Se][Se]c1ccccc1C(=O)Nc1ccccc1 [EBSELEN DISELENIDE] | 50 µM | Active | – | – | – | – | inactive | 19% | – |
| O=c1c2ccccc2[se]n1-c1ccccc1 [EBSELEN] | 16.9 µM | – | 25 µM | 13.2 mM | Active | – | – | – | Active |
| C[Se]c1ccccc1C(=O)Nc1ccccc1 | > 100 µM | Active | 100 µM | 5.25 mM | Active | 25.5% | – | – | – |
